One assay has as its system A549. Kind of assay: Cytotoxicity against human A549 cells assessed as inhibition of cell viability incubated for 48 hrs by MTT assay. It counts as functional, cell-based. Particulars: A549, 48 h. The essentials:
(§1)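 Log-phase cells seeded at 5 × 10^4 cells per mL in 96-well plates, cultured overnight at 37 °C, 5% CO2, then treated at 100, 50, 25, 12.5 and 6.25 μmol L−1, triplicate wells per concentration, for 48 h. MTT (20 μL of 5 mg ml−1) added for 4 h; after centrifugation the medium was removed and the formazan dissolved in DMSO. A570 was read and IC50 calculated. Cisplatin served as positive control.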
(Formazan colour is commonly taken as a measure of viable cells.)

For assay [1], the system named is HCC1806. Kind of assay: Cytotoxicity against human HCC1806 cells assessed as inhibition of cell viability incubated for 48 hrs by MTT assay. Format: functional, cell-based. Particulars: HCC1806, 48 h. The gist of the method: as §1
The next assay concerns HeLa. Kind of assay: Cytotoxicity against human HeLa cells assessed as inhibition of cell viability incubated for 48 hrs by MTT assay. It counts as functional, cell-based. The gist of the method: as §1
In assay [2] the target is Vascular endothelial growth factor receptor 2 (Homo sapiens) (UniProt P35968). Kind of assay: Inhibition of VEGFR-2 (unknown origin) at 50 uM incubated for 90 mins by Kinase-Glo MAX reagent based luminescence analysis relative to control. For orientation: Kinase-Glo measures the ATP left after a reaction by luminescence.
Sequence of Vascular endothelial growth factor receptor 2 (Homo sapiens) (P35968 whole entry): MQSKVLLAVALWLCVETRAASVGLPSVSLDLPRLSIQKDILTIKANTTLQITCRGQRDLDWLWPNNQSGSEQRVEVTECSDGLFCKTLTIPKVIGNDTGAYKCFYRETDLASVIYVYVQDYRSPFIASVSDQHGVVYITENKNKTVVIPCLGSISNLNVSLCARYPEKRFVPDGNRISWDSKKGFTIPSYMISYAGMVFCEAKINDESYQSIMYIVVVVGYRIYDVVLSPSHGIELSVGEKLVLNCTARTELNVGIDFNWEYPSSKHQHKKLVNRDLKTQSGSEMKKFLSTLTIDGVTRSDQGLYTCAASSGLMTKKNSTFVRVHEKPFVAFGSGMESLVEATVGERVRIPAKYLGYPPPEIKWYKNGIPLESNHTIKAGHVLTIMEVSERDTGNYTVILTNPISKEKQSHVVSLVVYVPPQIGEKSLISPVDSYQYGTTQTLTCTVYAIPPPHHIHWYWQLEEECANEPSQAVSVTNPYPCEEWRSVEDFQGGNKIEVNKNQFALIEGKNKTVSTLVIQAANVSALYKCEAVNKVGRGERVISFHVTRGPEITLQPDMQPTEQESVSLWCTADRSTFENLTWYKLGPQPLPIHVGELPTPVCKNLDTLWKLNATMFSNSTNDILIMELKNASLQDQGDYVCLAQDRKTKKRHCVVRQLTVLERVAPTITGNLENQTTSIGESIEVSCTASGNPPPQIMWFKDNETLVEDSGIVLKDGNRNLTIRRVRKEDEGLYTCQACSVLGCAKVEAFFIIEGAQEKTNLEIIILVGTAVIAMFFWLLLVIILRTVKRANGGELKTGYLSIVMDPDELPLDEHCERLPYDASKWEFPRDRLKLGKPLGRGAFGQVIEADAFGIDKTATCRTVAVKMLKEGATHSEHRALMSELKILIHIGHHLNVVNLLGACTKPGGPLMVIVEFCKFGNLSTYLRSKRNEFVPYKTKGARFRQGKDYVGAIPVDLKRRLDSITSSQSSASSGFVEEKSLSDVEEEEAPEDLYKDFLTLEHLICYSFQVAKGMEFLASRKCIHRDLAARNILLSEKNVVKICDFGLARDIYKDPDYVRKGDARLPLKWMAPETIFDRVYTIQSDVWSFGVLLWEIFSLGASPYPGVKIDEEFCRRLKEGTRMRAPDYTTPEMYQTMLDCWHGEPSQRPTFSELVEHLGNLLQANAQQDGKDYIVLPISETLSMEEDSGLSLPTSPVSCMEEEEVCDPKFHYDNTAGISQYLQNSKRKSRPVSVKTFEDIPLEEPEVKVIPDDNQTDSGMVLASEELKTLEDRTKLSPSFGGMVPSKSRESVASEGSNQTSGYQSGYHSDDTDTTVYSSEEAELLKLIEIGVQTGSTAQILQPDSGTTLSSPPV
Assay [3] concerns HCC1806. The experiment in a line: Induction of apoptosis in human HCC1806 cells assessed as proportion of early apoptotic cells at 6 uM incubated for 24 hrs by AnnexinV-FITC/PI staining based flow cytometry (reference value: 5.32 %). It counts as functional. A general note: A flow cytometer gives signals particle by particle.
Assay [4] deals with HCC1806. The experiment in a line: Induction of apoptosis in human HCC1806 cells assessed as proportion of early apoptotic cells at 3 uM incubated for 24 hrs by AnnexinV-FITC/PI staining based flow cytometry (reference value: 5.32 %). Format: functional.
The target in assay [5] is Vascular endothelial growth factor receptor 2 (Homo sapiens) (UniProt P35968). The experiment in a line: Inhibition of VEGFR-2 (unknown origin) at 100 uM incubated for 90 mins by Kinase-Glo MAX reagent based luminescence analysis relative to control. The gist of the method:
(§2)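 A VEGFR-2 (KDR) kinase kit was used. Compound was made in DMSO and diluted in 1× kinase buffer 1, with matched DMSO in all wells. Master mix and compound were combined, and the reaction was started with diluted VEGFR-2 kinase, then incubated at 30 °C for 45 min. Kinase-Glo MAX reagent was added for 15 min at room temperature before luminescence was read. Blank and positive-control wells were included.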

In assay [6] the test system is HCC1806. Kind of assay: Induction of apoptosis in human HCC1806 cells assessed as proportion of viable cells at 6 uM incubated for 24 hrs by AnnexinV-FITC/PI staining based flow cytometry (reference value: 86.0 %). It counts as functional.
Assay [7] deals with HCC1806. Kind of assay: Induction of apoptosis in human HCC1806 cells assessed as proportion of late apoptotic cells at 6 uM incubated for 24 hrs by AnnexinV-FITC/PI staining based flow cytometry (reference value: 5.29 %). Format: functional.
The test system of assay [8] is HCC1806. The experiment in a line: Induction of apoptosis in human HCC1806 cells assessed as proportion of necrotic cells at 3 uM incubated for 24 hrs by AnnexinV-FITC/PI staining based flow cytometry (reference value: 3.40 %). It counts as functional.
Assay [9] relates to HCC1806. Kind of assay: Induction of apoptosis in human HCC1806 cells assessed as proportion of necrotic cells at 6 uM incubated for 24 hrs by AnnexinV-FITC/PI staining based flow cytometry (reference value: 3.40 %). It counts as functional.
Assay [10] addresses Vascular endothelial growth factor receptor 2 (Homo sapiens) (UniProt P35968). The experiment in a line: Inhibition of VEGFR-2 (unknown origin) at 25 uM incubated for 90 mins by Kinase-Glo MAX reagent based luminescence analysis relative to control. The gist of the method: as §2
Assay [11] relates to HCC1806. The experiment in a line: Induction of apoptosis in human HCC1806 cells assessed as proportion of viable cells at 3 uM incubated for 24 hrs by AnnexinV-FITC/PI staining based flow cytometry (reference value: 86.0 %). Format: functional.
For assay [12], the system named is HCC1806. The experiment in a line: Induction of apoptosis in human HCC1806 cells assessed as proportion of late apoptotic cells at 3 uM incubated for 24 hrs by AnnexinV-FITC/PI staining based flow cytometry (reference value: 5.29 %). It counts as functional.

pIC50: −log10 of the molar value.

For orientation: pIC50 means the IC50 on a negative log10 scale, so that one unit is a factor of ten. One may read the inhibition as the percentage by which the read-out fell short of the control. A higher inhibition goes with strong suppression.

In the case of `COc1cc2ncnc(Nc3ccc4oc(C(=O)/C=C/c5ccccn5)cc4c3)c2cc1OC`, the pIC50 with A549, with HCC1806 [1] and with HeLa was less than 4.60 each time.
Take `COc1cc(/C=C/C(=O)c2cc3cc(Nc4ncnc5cc(OC)c(OC)cc45)ccc3o2)cc(OC)c1`: the inhibition in [2] was 16%; in [5], 38%; in assay [10], 10%. Besides, the Activity in the assay on HCC1806 [3] is recorded as 12.8%; with HCC1806 [4] it was 6.91%; with HCC1806 [6], 47.7%; in the assay with HCC1806 [7] it was 29.4%; with HCC1806 [8] it was 6.44%; with HCC1806 [9], 10%. Also, the values for the Activity with HCC1806 [11] and in the assay with HCC1806 [12] were 77.6% and 9.05%, respectively. The results for the pIC50 in the assay with A549, in the assay with HCC1806 [1] and with HeLa were less than 4.60, 5.23 and 5.25, respectively.
`COc1cc2ncnc(Nc3ccc4oc(C(=O)/C=C/c5cccs5)cc4c3)c2cc1OC`: the pIC50 in the assay with A549, in the assay with HCC1806 [1] and in the assay with HeLa was less than 4.60 in each case.
Consider `COc1cc2ncnc(Nc3ccc4oc(C(=O)/C=C/c5ccc(O)cc5)cc4c3)c2cc1OC`, for which the pIC50 in the assay with A549 is 5.20; with HCC1806 [1], 5.18; in the assay on HeLa, 5.21.
In the same order, the values of `COc1cc2ncnc(Nc3ccc4oc(C(=O)/C=C/c5c[nH]c6ccc(Br)cc56)cc4c3)c2cc1OC` are less than 4.60, less than 4.60 and less than 4.60.
Consider `COc1cc2ncnc(Nc3ccc4oc(C(=O)/C=C/c5cc6ccccc6o5)cc4c3)c2cc1OC`, for which the pIC50 in the assay on A549 was less than 4.60; with HCC1806 [1], 4.77; with HeLa, less than 4.60.
As to `COc1cc2ncnc(Nc3ccc4oc(C(=O)/C=C/c5ccccc5)cc4c3)c2cc1OC`, the pIC50 in the assay with A549 was 4.66; in the assay on HCC1806 [1] it was 5.15; in the assay with HeLa, 5.50.
With `COc1cc2ncnc(Nc3ccc4oc(C(=O)/C=C/c5ccc(F)c(F)c5)cc4c3)c2cc1OC`, the pIC50 in the assay on A549 is less than 4.60; in the assay with HCC1806 [1], 4.78; in the assay on HeLa it was less than 4.60.
On to `COc1cc2ncnc(Nc3ccc4oc(C(=O)/C=C/c5ccc(Br)cc5)cc4c3)c2cc1OC`, for which the pIC50 with A549 is less than 4.60; in the assay on HCC1806 [1] it was 4.73; in the assay on HeLa, 4.61.
With `COc1cc2ncnc(Nc3ccc4oc(C(=O)/C=C/c5c[nH]c6ccccc56)cc4c3)c2cc1OC`, the pIC50 with A549 was less than 4.60; in the assay with HCC1806 [1], 5.02; in the assay with HeLa, 5.31.
For the molecule `COc1cc2ncnc(Nc3ccc4oc(C(=O)/C=C/c5ccc(N6CCOCC6)cc5)cc4c3)c2cc1OC`, the pIC50 in the assay on A549, with HCC1806 [1] and in the assay with HeLa was less than 4.60 throughout.
As to `COc1cc2ncnc(Nc3ccc4oc(C(=O)/C=C/c5ccc(N(C)C)cc5)cc4c3)c2cc1OC`, the pIC50 in the assay with A549, in the assay on HCC1806 [1] and with HeLa was less than 4.60 throughout.
For `COc1cc2ncnc(Nc3ccc4oc(C(=O)/C=C/c5ccncc5)cc4c3)c2cc1OC`, the pIC50 in the assay with A549 was less than 4.60; in the assay on HCC1806 [1] it was 5.19; in the assay with HeLa it was 5.20.
The matching figures for `COc1cc2ncnc(Nc3ccc4oc(C(=O)/C=C/c5ccc(Cl)cc5)cc4c3)c2cc1OC`: less than 4.60, less than 4.60 and less than 4.60.
The matching figures for `COc1ccc(/C=C/C(=O)c2cc3cc(Nc4ncnc5cc(OC)c(OC)cc45)ccc3o2)cc1OC`: less than 4.60, less than 4.60 and less than 4.60.
The matching figures for `COc1cc2ncnc(Nc3ccc4oc(C(=O)/C=C/c5ccc(N6CCN(C)CC6)cc5)cc4c3)c2cc1OC`: less than 4.60, less than 4.60 and less than 4.60.
As to `COc1cc2ncnc(Nc3ccc4oc(C(=O)/C=C/c5ccc(-n6cccn6)cc5)cc4c3)c2cc1OC`, the negative logarithm of the IC50 (pIC50) in the assay with A549, in the assay on HCC1806 [1] and in the assay with HeLa was less than 4.60 each time.
For the molecule `COc1cc2ncnc(Nc3ccc4oc(C(=O)/C=C/c5ccc(C)o5)cc4c3)c2cc1OC`, the pIC50 with A549, in the assay with HCC1806 [1] and in the assay on HeLa was less than 4.60 each time.

(Values after ChEMBL document CHEMBL6114937, “Synthesis and anti-tumor activity of new benzofuran-based chalcone derivatives as potent VEGFR-2 inhibitors” (RSC Med Chem, 2025).)
